Results: ChEMBL document CHEMBL3286389, “Targeting class A and C serine β-lactamases with a broad-spectrum boronic acid derivative” (J Med Chem, 2014)

Assays:
[1] = Competitive inhibition of Escherichia coli beta-lactamase AmpC using nitrocefin as substrate by UV-Vis spectrophotometry
Summary of the method: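 Pinacol esters were tested uncleaved and hydrolysed to free acid in 50 mM phosphate pH 7.4. Ki derived from IC50 plots assuming competitive inhibition.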

[2] = Competitive inhibition of wild type beta-lactamase TEM-1 (unknown origin) expressed in Escherichia coli using 6-beta-furylacryloylamido-penicillanic acid as substrate by spectrophotometry
Summary of the method: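 TEM-1, purified. Reactions started by 0.3 nM enzyme in the AmpC assay buffer (50 mM Tris pH 7.0). FAP substrate, absorbance change at 340 nm. Inhibitor stocks were 50 mM in DMSO, diluted in phosphate pH 7. Ki from comparison of progress curves with and without inhibitor.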

[3] = Competitive inhibition of Escherichia coli beta-lactamase AmpC N289A mutant using nitrocefin as substrate by UV-Vis spectrophotometry

Structure (SMILES)	Ki [1]	Ki [2]	Ki [3]
O=C(Cc1cccs1)N[C@H](B(O)O)c1cccc(C(=O)O)c1	0.001 µM	0.064 µM	–
CC(=O)/C=C/c1c(B(O)O)sc2ccccc12	0.24 µM	–	–
O=C(O)/C=C/c1c(B(O)O)sc2ccccc12	0.09 µM	–	0.05 µM
OB(O)c1cc2ccccc2s1	–	50 µM	–
